CHT allo act = allosteric activators of human choline transporter CHT | B-score at 10 µM | AID 488977 | Q9GZV3 | 310,000 compounds, 0.49% hits | CHT-expressing cells, membrane potential dye, choline EC20; stronger effect = higher value; LV-AA mutant CHT in HEK293 cells;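 active = initial fluorescence not abnormally high and integrated response B-score, plate-corrected, over 3 SD above library mean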
T cell modulator = modulates CD8 T cell binding to vesicles. 2C CD8+ T cell-vesicle binding, flow cytometry; stronger effect = lower value. 330,000 compounds, 0.068% hits. response (vesicle binding), % at 7 µM. AID 2052;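 active = response, share of CD8 T cells binding vesicles, and their 90th percentile fluorescence all below set limits, cut at about 80% in these data, passing the limit was not always enough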;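 also: values below 100% mean blocked vesicle binding to the CD8+ T cells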
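Read-out – percent CD8+ FL2 mean versus row control · System – murine 2C transgenic CD8+ T lymphocytes · Times – 1.5 h cell–vesicle binding at 37 °C, then 20 min icy labelling · Control set – naked vesicles low, QL9 vesicles with vehicle high · Detection – cytometric PE anti-B7-1 and Alexa647 anti-CD8 signals after 1% paraformaldehyde fixation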
pCIP destab = p/CIP protein destabilization. Q05BA5. F442A p/CIP-EGFP cells, EGFP fluorescence, 16 h. decrease of EGFP signal, % at 10 µM. 290,000 compounds, 0.01% hits. AID 1984;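 active = EGFP signal decrease of at least 30% at 10 µM or well 3 SD below plate mean, unless failing retest; inactive = the rest, including hits failing retest or dose response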
CHT block = inhibits the human high affinity choline transporter | Q9GZV3 | CHT-expressing cells, membrane potential dye, choline response; stronger effect = lower value | B-score at 10 µM | 310,000 compounds, 0.86% hits | AID 488975;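 active = B-score over 3 SD under the library average, and starting fluorescence ratio not unusually high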;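 also: choline stimulus applied at its EC90 after an EC20 pre-addition; B-score computed on integrated fluorescence ratio after choline addition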
DSG3 Ab inh = human desmoglein-3 autoantibody binding inhibition; P32926; DSG3-coupled beads, scFv-anti-DSG3-GFP binding, flow cytometry; stronger effect = lower value; binding (percent of control), % at 10 µM; 310,000 compounds, 0.48% hits; AID 588358;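 active = binding more than 3 SD below its plate's average and above zero; inconclusive = below that plate limit but binding exactly zero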;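 also: hits lower antibody fragment binding to DSG3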
Target sequence (P32926 whole entry, looked up, the tested form may be a part): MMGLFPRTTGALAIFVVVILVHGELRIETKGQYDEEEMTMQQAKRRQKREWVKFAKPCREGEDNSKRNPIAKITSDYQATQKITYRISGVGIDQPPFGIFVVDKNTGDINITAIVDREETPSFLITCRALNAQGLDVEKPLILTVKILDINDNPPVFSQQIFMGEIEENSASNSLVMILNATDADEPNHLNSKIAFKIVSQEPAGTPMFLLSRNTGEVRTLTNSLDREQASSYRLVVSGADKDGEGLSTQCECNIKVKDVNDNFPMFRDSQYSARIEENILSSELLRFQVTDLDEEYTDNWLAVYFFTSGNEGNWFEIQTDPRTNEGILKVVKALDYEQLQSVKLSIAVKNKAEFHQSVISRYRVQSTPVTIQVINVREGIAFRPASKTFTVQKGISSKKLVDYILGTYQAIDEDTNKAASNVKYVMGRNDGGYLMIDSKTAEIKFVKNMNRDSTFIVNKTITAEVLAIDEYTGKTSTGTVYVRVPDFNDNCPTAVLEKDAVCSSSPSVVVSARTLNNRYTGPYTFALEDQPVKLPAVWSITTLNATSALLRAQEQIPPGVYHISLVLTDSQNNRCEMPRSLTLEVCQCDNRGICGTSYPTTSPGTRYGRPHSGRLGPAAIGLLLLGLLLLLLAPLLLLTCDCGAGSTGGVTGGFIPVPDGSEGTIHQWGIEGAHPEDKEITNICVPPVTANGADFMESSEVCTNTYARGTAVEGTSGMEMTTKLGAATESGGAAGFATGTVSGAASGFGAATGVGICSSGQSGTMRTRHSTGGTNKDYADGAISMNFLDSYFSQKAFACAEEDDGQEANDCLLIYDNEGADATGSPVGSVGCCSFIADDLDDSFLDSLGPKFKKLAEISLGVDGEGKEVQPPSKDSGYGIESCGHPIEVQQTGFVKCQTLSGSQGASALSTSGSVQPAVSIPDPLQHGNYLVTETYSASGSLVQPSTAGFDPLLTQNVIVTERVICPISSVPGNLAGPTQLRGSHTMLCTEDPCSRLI
GPR7 antag = blocks human GPR7 receptor signaling | P48145 | GPR7-expressing cells, fluorescence antagonist assay | inhibition, % at 4.4 µM | 290,000 compounds, 1.1% hits | AID 1861; in the data active = inhibition above about 16%, passing the limit was not always enough;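 also: cells stimulated with the agonist NPW; 0% = agonist with vehicle and 100% = vehicle without agonist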
CHT block conf = confirmation of human choline transporter CHT inhibitors. shares compounds with CHT block. CHT-expressing cells, choline membrane potential dye; LV-to-AA substituted CHT, HEK293 cells. CHT activity remaining % of control (stronger effect = lower value), % at 10 µM. 2,400 compounds, 70% hits. AID 493221;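 active = choline transporter activity left, mean of duplicates at 10 µM, below buffer-only control mean minus 3 SD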;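 also: depolarization triggered by choline at its EC90 following an EC20 pre-addition; 0% = hemicholinium-3 full block and 100% = buffer-only control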
HEK293 MPD ctr = counter-screen for CHT inhibitors: effect in parental HEK293 cells; shares compounds with CHT block; membrane potential ratio readout (active if shifted either direction beyond buffer ±3SD; no single direction) at 10 µM; 2,400 compounds, 4% hits; membrane potential dye, choline response; active = decrease or increase beyond buffer ±3SD;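 also: parental cells lack the transporter so any hit is non-specific; ratio is peak minus trough fluorescence over baseline after EC90 choline challenge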
Active calls of the source: *; i = inactive; ? = inconclusive; . = not tested or not shown. Most compounds without a hit are left out; they make up all but 2.3% or so of the library.

SMILES	CHT allo act	T cell modulator	pCIP destab	CHT block	DSG3 Ab inh	GPR7 antag	CHT block conf	HEK293 MPD ctr
CCN(CC)C(C)C(=O)Nc1c2c(cc3c1CCC3)CCC2 (centres undefined)	i	212.5	-1.4	i	90.2	3.8	.	.
CCOc1cccc(Cc2c[nH]c(=O)[nH]c2=O)c1	.	.	.	.	109.2	.	.	.
Cc1cccn2c(=O)c(C=O)c(N3CCCCCC3)nc12	i	281.2	-14.1	-6.4*	97.3	1.4	i	i
Cc1cc(C)n(-c2nc(NCCCN(C)C)c3c4c(sc3n2)CCCC4)n1	i	167.3	1.9	i	98.7	0.0	.	.
COc1ccc(-n2c(=O)cc(N3CCN(c4ccccc4OC)CC3)[nH]c2=O)cc1	i	519.6	9.1	i	103.5	-7.3	.	.
COc1ccccc1NS(=O)(=O)c1ccc(O)c(C(=O)OCC(=O)c2ccc(Cl)cc2Cl)c1	i	517.6	-20.9	-5.33*	116.6	-6.3	62.2%*	i
CC(O)c1cccc(NC(=O)CC(c2ccccc2)c2ccccc2)c1 (centres undefined)	i	128.1	-12.0	-7.52*	101.0	-8.7	45.2%*	i
O=c1c2cc(Br)ccc2nc(-c2ccc(Cl)cc2)n1O	i	281.5	-4.3	-6.12*	99.6	-11.9	41.2%*	i
Cc1ccc(S(=O)(=O)NC2=C(N3CCN(Cc4ccccc4)CC3)C(=O)c3ccccc3C2=O)cc1	i	118.4	-0.7	-5.55*	131.3	4.0	70.9%*	i
c1ccc2c(c1)-c1ccccc1C2N1CCOCC1	.	.	.	.	98.2	.	.	.
C(=C\c1ccccc1)/CSc1nnc(-c2ccncc2)n1Cc1ccco1	i	209.6	-16.0	i	94.2	-6.7	.	.
CS(=O)(=O)C1=NN2C(=N)/C(=C\c3ccc(OC(=O)c4ccco4)cc3)C(=O)N=C2S1	i	229.7	-18.2	-6.85*	102.5	10.1	60.0%*	i
Cc1ccc(S(=O)(=O)N2CCCCC2C(=O)N2CCN(Cc3ccccc3)CC2)cc1 (centres undefined)	i	377.3	-9.6	-7.86*	100.5	-15.3	36.7%*	-8.61*
O=C(COC(=O)Cc1c[nH]c2ccccc12)Nc1cccc(Br)c1	.	.	.	.	94.0	.	.	.
O=C1OCCC1Sc1nnc(-c2ccccc2Cl)n1Cc1ccccc1 (centres undefined)	i	159.4	-16.7	-6.89*	97.1	5.2	i	i
COc1cccc(-c2cc(-c3cccnc3)nc(N)c2C#N)c1	i	775.1	-4.0	-7.27*	107.8	-7.2	i	i
O=C(Nc1ccc(Br)cc1)c1ccc(N2C(=O)C3CC=CCC3C2=O)cc1 (centres undefined)	i	639.8	-12.9	i	98.1	-6.5	.	.
CC(CC1C(C#N)=C(N)SC(N)=C1C#N)c1ccccc1 (centres undefined)	i	738.5	-26.0	-5.35*	111.0	1.3	i	i
O=c1[nH]c(=O)n(-c2ccc(F)cc2)c2c1C(C(F)(F)F)(C(F)(F)F)N=C(c1ccc(F)cc1)N2	i	226.1	8.8	-6.96*	100.2	-5.8	54.3%*	i
COc1ccc(CN2CCC[C@]3(N[C@H](c4ccccc4)[C@@H]4C(=O)N(Cc5ccccc5)C(=O)[C@@H]43)C2=O)cc1	.	.	.	.	108.0	.	.	.
CC1CCC(NC(=O)c2ccc(NC(=O)CC3SC(N4CCCC4)=NC3=O)cc2)CC1 (centres undefined)	i	177.2	.	-10.9*	105.1	.	11.2%*	i
